High-throughput results (PubChem BioAssay)
Yeast lifespan up = compounds extending yeast replicative lifespan, primary screen, S. cerevisiae, OD615; S. cerevisiae growth with nicotinamide; deaD strain in restrictive glucose medium; inhibition of the nicotinamide effect, % at 10 µM; hit rate 0.68% among 130,000;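 active means inhibition above a set limit, placed 3 SD over the median of all compounds, cut at about 26% in these data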
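Measured by: optical density (absorbance) at 615 nm; System: modified budding yeast, DeaD strain; Medium: restrictive CSMM-D dextrose medium; Timing: 4 h preincubation then 48 h treatment at 30 °C.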
INS promoter inh = inhibitors of insulin promoter-driven GFP, primary screen, imaging, TRM-6 cells, eGFP reporter, cell count; reporter expression induced with tamoxifen; inhibition, % at 2 µM; hit rate 0.9% among 130,000;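 active means inhibition above the mean plus 3 SD, with well images judged a real hit on visual review, cut at about 60% in these data, passing the limit was not always enough; inconclusive means inhibition over the cutoff but images rejected on review; inactive means inhibition not above the cutoff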
Yeast growth inh = growth inhibitors of yeast BB579 in restrictive medium, primary screen, yeast lifespan-shortening project, S. cerevisiae; AID 804, 2007; hit rate 0.51% among 140,000; inhibition, % at 10 µM; OD615, 48 h;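 active means inhibition above a set limit, 3 SD over the mean compound inhibition, cut at about 44% in these data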
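Assay system – yeast BB579 (DeaD) · Dosing – single compound dose of 10 µM, 0.25% DMSO final · Detection – OD615 turbidity measurement · Buffer or medium – CSMM-D restrictive synthetic medium containing dextrose (glucose) · Benchmarks – positive control amphotericin B 10 µg/mL · Incubation – 48 h exposure, 30 °C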
RAM inhibit = inhibitors of the yeast RAM network, primary screen, dse1pr::URA3 reporter, 5-FOA selection; hit rate 1.8% among 190,000; AID 868, 2007; inhibition, % at 50 µM; S. cerevisiae dse1pr::URA3 reporter, 5-FOA growth OD615, 2 d; analog-sensitive cbk1-as2 kinase mutant strain;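 active means inhibition above a set limit, 3 SD over mean compound inhibition, cut at about 8.4% in these data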;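 further: inhibition rescues growth on 5-FOA so higher OD means more RAM inhibition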
Insulin prom up = insulin promoter activators in MIN6 cells, imaging, high-content screening, mouse beta cells; hit rate 0.3% among 190,000; z-score at 5 µM; MIN6 insulin promoter-GFP reporter; hits give high values; AID 1625, 2009;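 active means z-score above 3 at 5 µM with at least 500 cells counted in the well; inconclusive means wells under 500 cells, flagged as cytotoxic or low count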
RAM 5-FOA = 5-FOA growth of efflux-deficient control yeast, dose response, counter-screen for RAM network inhibitor project, S. cerevisiae, OD615; shares compounds with RAM inhibit; S. cerevisiae efflux-deficient reporter strain, 5-FOA growth OD615, 2 days; max inhibition, %; 1,200 tested, under 10 active; AID 1305, 2008; call rule not given here
Each line names hits and unclear results; the compound was inactive in the other large screens (follow-up assays come after a bar, where shown). Rows were chosen to be rich in hits. Some 3.1% of all compounds tested hit in one or more screens of this group.

O=C(Nc1cccc(C(F)(F)F)c1)NC1CCCCC1	none
O=C(CSc1nc2ccccc2s1)CSc1nc2ccccc2s1	RAM inhibit 14.1 | RAM 5-FOA inactive
COc1cccc(-c2cc(C(=O)Nc3ccn(Cc4ccc(C)cc4)n3)no2)c1	RAM inhibit 17 (no result: Yeast lifespan up, INS promoter inh, Yeast growth inh) | RAM 5-FOA inactive
O=C(Nc1ccccc1-c1nnc(SCc2ccccc2Cl)o1)c1ccccc1	RAM inhibit 12 | RAM 5-FOA inactive
CCOC(=O)c1c(-c2ccc(OC)c(OC)c2)csc1NC(=O)C1CCCO1 (configuration not stated)	none (no result: Yeast lifespan up, INS promoter inh, Yeast growth inh)
COC(=O)c1c(-c2ccc(F)cc2)csc1NC(=O)C1CCCO1 (configuration not stated)	none (no result: Yeast lifespan up, INS promoter inh, Yeast growth inh)
CN(C)C(=O)c1ccc(OCC(F)(F)F)nc1	none (no result: Yeast lifespan up, INS promoter inh, Yeast growth inh, RAM inhibit)
CC(C)CSC1=NSC2=NC(=O)/C(=C\c3ccccc3)C(=N)N12	none (no result: Yeast lifespan up, Yeast growth inh)
O=C(Nc1cc(Cl)ccc1N1CCCCC1)c1cccs1	none (no result: Insulin prom up)
CCCOC(=O)c1ccc(NC(=O)c2c(Cl)ccc(Cl)c2OC)cc1	RAM inhibit 12.2 (no result: Insulin prom up) | RAM 5-FOA inactive
CNC(=O)NC(=O)C(C)OC(=O)c1oc2ccccc2c1CSc1ccc(Cl)cc1 (configuration not stated)	none (no result: Insulin prom up)
CCN(CC)S(=O)(=O)c1ccc(N2CCOCC2)c(NC(=O)CCC2CCCCC2)c1	RAM inhibit 14.5 | RAM 5-FOA inactive
O=C(CSc1nnc(-c2ccc(Cl)s2)o1)N1CCCc2ccccc21	RAM inhibit 14 | RAM 5-FOA inactive
CCC(Sc1nncn1C)C(=O)Nc1cc(C)on1 (configuration not stated)	none (no result: Yeast lifespan up, INS promoter inh, Yeast growth inh)
CCOc1ccccc1N1CCN(Cc2cccc(OC)c2O)CC1	none
Cc1ccc(S(=O)(=O)c2c(C)cc(C)nc2Oc2cccc(C(F)(F)F)c2)cc1	RAM inhibit 14 (no result: INS promoter inh) | RAM 5-FOA inactive
COc1ccc(-c2nc3ccccc3c(=O)n2CCOc2ccc(C)cc2C)cc1	RAM inhibit 15 (no result: INS promoter inh) | RAM 5-FOA inactive
Cc1ccc(CN2CCN(Cc3cccn3-c3ccccn3)CC2CCO)o1 (configuration not stated)	none (no result: Yeast lifespan up, INS promoter inh, Yeast growth inh)
CCCCNC(=O)NS(=O)(=O)c1cnccc1Sc1ccc(Cl)cc1	none
O=C(COC(=O)CCN1C(=O)/C(=C\C=C\c2ccccc2)SC1=S)Nc1ccc(Br)cc1	RAM inhibit 16 (no result: Yeast lifespan up, Yeast growth inh) | RAM 5-FOA inactive
COc1ccc(C(=O)/C=C/Nc2ccc(S(=O)(=O)Nc3ncccn3)cc2)cc1	RAM inhibit 12 (no result: INS promoter inh) | RAM 5-FOA inactive
O=c1c2c3c(sc2nc(NCCO)n1CCc1ccccc1)CCCCC3	none
CCOC(=O)C1=C(CSc2nc(-c3ccccc3)ccc2C#N)OC(N)=C(C#N)C1c1ccc(OC)cc1 (configuration not stated)	RAM inhibit 19 | RAM 5-FOA inactive
CSc1ccccc1Sc1cc(C(=O)O)c2ccccc2n1	none
COc1ccnc(N=CNOCc2cccc(C(F)(F)F)c2)c1C#N	none (no result: Yeast lifespan up, INS promoter inh, Yeast growth inh)
CCN(Cc1ccccc1)S(=O)(=O)c1ccc(S(=O)(=O)N(Cc2cccc(OC)c2)CC2CCCO2)cc1 (configuration not stated)	RAM inhibit 16 (no result: Insulin prom up) | RAM 5-FOA inactive
O=C(C1CC1)N(Cc1ccco1)c1nc(-c2ccccc2)cs1	RAM inhibit 12 | RAM 5-FOA inactive
CCOC(=O)c1nnc(-c2ccccc2)nc1Sc1c(Cl)cccc1Cl	none
COc1ccc(OCC(=O)Nc2cccc3ncccc23)cc1	none
O=c1ccc(/C=C/c2ccccc2)nn1Cc1ccc(Cl)cc1Cl	RAM inhibit 13 (no result: INS promoter inh) | RAM 5-FOA inactive
CCOC(=O)CSc1nnc(CNC(=O)c2ccc(S(=O)(=O)N3CCOCC3)cc2)n1C	none (no result: Yeast lifespan up, INS promoter inh, Yeast growth inh)
C=CCn1c(SCc2cc(=O)n3ccsc3n2)nc2cc(Cl)ccc2c1=O	none (no result: Yeast lifespan up, Yeast growth inh)
CC(=O)C1C(c2ccc([N+](=O)[O-])cc2)c2c(noc2C)CC1(C)O (configuration not stated)	none (no result: Yeast lifespan up, INS promoter inh, Yeast growth inh, RAM inhibit)
CCOc1cc(S(=O)(=O)NCc2ccncc2)c(C)cc1C	none (no result: Yeast lifespan up, Yeast growth inh)
Cc1ccc(S(=O)(=O)NCc2ccc3c(c2)cc(C)n3C)cc1	RAM inhibit 12 (no result: INS promoter inh) | RAM 5-FOA inactive
CCN(CC)C(=O)C(=O)c1ccn(-c2c(C)csc2C(=O)OC)c1	none (no result: Yeast lifespan up, Yeast growth inh, Insulin prom up)
O=C(c1ccc(C(F)(F)F)cc1)N1CCC(=O)N(C(COCc2ccccc2)Cc2ccccc2)CC1 (configuration not stated)	RAM inhibit 26 | RAM 5-FOA inactive
CCOC(=O)C1=C(O)/C(=C/c2ccc(OCC(=O)O)c(OC)c2)SC1=Nc1ccc(OC)cc1	RAM inhibit 14 | RAM 5-FOA inactive
COc1ccc(-c2ccc(-c3noc(C(C)C)n3)c(OC)n2)cc1	RAM inhibit 15 (no result: INS promoter inh) | RAM 5-FOA inactive
COc1ccc(NC(=O)CSc2nnc(NC(C)=O)s2)c([N+](=O)[O-])c1	none (no result: Yeast lifespan up, INS promoter inh, Yeast growth inh)
CCOc1c(Cl)cc(C(=O)Nc2ccccc2-c2ccccc2)cc1Cl	RAM inhibit 14 (no result: INS promoter inh) | RAM 5-FOA inactive
COC(=O)CNC(c1ccccc1)c1cc(C)ccc1NC(=O)c1cccc(Cl)c1 (configuration not stated)	none
CC(C)NC(=O)c1c(O)c2ccccc2[nH]c1=O	none (no result: INS promoter inh)
CN(CC(=O)Nc1cccc2ccccc12)C(=O)/C=C/c1cccs1	none
CCn1cc(C(=O)OCC(=O)c2ccccc2)c(=O)c2ccc(C)nc21	RAM inhibit 18 (no result: Yeast lifespan up, Yeast growth inh) | RAM 5-FOA inactive
O=C(O)c1cc(Sc2ccc(Br)cc2)nc2ccccc12	RAM inhibit 11 (no result: Yeast lifespan up, INS promoter inh, Yeast growth inh) | RAM 5-FOA inactive
N#CC(Nc1ccccc1)c1ccccc1OCc1ccccc1 (configuration not stated)	RAM inhibit 14 | RAM 5-FOA inactive
COc1ccc(/C=C/C(=O)c2sc(-c3ccccc3)nc2C)cc1	RAM inhibit 13 (no result: INS promoter inh) | RAM 5-FOA inactive
CC(C)OCCCNC(=O)c1c(N)n(/N=C/c2ccccn2)c2nc3ccccc3nc12	RAM inhibit 12 (no result: INS promoter inh, Insulin prom up) | RAM 5-FOA inactive
Cc1ccc(S(=O)(=O)N(CCCO)CC(O)CON=C2c3ccccc3-c3ccccc32)cc1 (configuration not stated)	RAM inhibit 13 (no result: INS promoter inh) | RAM 5-FOA inactive
CC(C)CCNC(=O)COc1ccc(C(=O)c2ccccc2)cc1	none (no result: Yeast lifespan up, Yeast growth inh)
CCCn1nnc(NC(=O)c2cccc(Cl)c2)n1	none
COc1ccc(S(=O)(=O)N2c3ccccc3OCC2c2ccccc2)cc1 (configuration not stated)	none (no result: INS promoter inh)
COc1ccc(-n2nnc3c(SCC(=O)OCc4ccccc4)ncnc32)cc1	RAM inhibit 14 | RAM 5-FOA inactive
